Calls of active or inactive are those of the source. No cut-off for these calls is given here.
Key:
BJ [1] = assay: Induction of cell death in human BJ cells expressing TERT, LT, ST and RAS G12V mutant genes cells at 9 uM; format: functional, cell-based
HT-1080 = assay: Antitumor activity against human HT1080 cells assessed as survival relative to control; format: functional
BJ [2] = assay: Antitumor activity against human BJ cells expressing TERT, LT, ST and RAS G12V mutant genes assessed as survival relative to control; format: functional
BJ [3] = assay: Induction of cytochrome c release in mitochondrial fraction of human BJ cell expressing TERT, LT, ST and RAS G12V mutant genes at 1 uM; format: functional, cell-based
In short: (§1)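 BJ-TERT/LT/ST/RASV12 cells (3 × 10^6 per dish, overnight at 37 °C, 5% CO2) treated with staurosporine 1 µM for 6 h. Cells swollen on ice 15 min in sucrose/HEPES pH 7.5 buffer, lysed through 25-gauge needle. Nuclei removed at 400g, mitochondria pelleted at 10,500g. Cytosolic supernatant and mitochondrial pellet probed for cytochrome c by western blot.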

BJ [4] = assay: Induction of mitochondrial structural integrity loss in human BJ cells expressing TERT, LT, ST and RAS G12V mutant genes cells at 1 uM after 5 hrs; format: functional, cell-based
In short: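 Mitochondria of BJ-TERT/LT/ST/RASV12 cells examined by transmission electron microscopy after staurosporine 1 µM for 5 h. Fixed in 2.5% glutaraldehyde in Sorenson's buffer pH 7.2, post-fixed in 1% OsO4, block-stained with tannic acid, resin-embedded. Thin sections stained with uranyl acetate and lead citrate.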

BJ [5] = assay: Induction of cytochrome c release in cytosolic fraction of human BJ cell expressing TERT, LT, ST and RAS G12V mutant genes at 1 uM; format: functional, cell-based; in short: as §1

CC(C)NC(=O)N(CCN1CCN(C(=O)COc2ccc(Cl)cc2)CC1)Cc1ccc(F)cc1
IC50 (BJ [1]): 10 µM

N#CC(=C(/N)Sc1ccccc1N)/C(C#N)=C(\N)Sc1ccccc1N
Survival (HT-1080): 17% | Survival (BJ [2]): 82%

COc1cccc(-c2cc(=O)c3ccccc3o2)c1N
Survival (HT-1080): 26% | Survival (BJ [2]): 78%

CN[C@@H]1C[C@H]2O[C@@](C)([C@@H]1OC)n1c3ccccc3c3c4c(c5c6ccccc6n2c5c31)C(=O)NC4
Activity (BJ [3]): Active | Activity (BJ [4]): inactive | Activity (BJ [5]): Active

From ChEMBL document CHEMBL1145520, “RAS-RAF-MEK-dependent oxidative cell death involving voltage-dependent anion channels” (Nature, 2007)
